WT yeast gro inh = growth inhibition of WT strain, primary screen, mitochondrial fusion inhibitor project, WT and mutant strains, chemical genetic; mitochondrial fusion phenotypic screen; inhibition, % at 10 µM; actives 2.1% (n = 190,000); AID 1362, 2008; in the data active = inhibition above about 58%; tested in S. cerevisiae
RBBP9 inh = human RBBP9 inhibitors, primary screen, biochemical, fluorescence polarization, FP-Rh probe, HTS | Serine hydrolase RBBP9 (Homo sapiens), O75884 | recombinant RBBP9 | inhibition, % at 7.94 µM | actives 0.2% (n = 220,000) | AID 1515, 2009;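 active = inhibition above the campaign mean of all tested compounds plus 3 SD, cut at about 14% in these data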
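system = RBBP9 protein | input = RBBP9 at 2.5 µM in dispensed solution, before mixing | measured by = fluorescence polarization (mP), excitation 525 nm, emission 598 nm | incubation = enzyme-compound preincubation 30 min, then probe labeling 45 min, 25 °C | buffer or medium = Tris-NaCl-Pluronic buffer, pH 8.0 | compound = single dose 7.94 µM | also added = FP-Rh probe, 375 nM dispensing solution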
14-3-3 Bad PPI = inhibitors of 14-3-3 zeta/Bad binding, primary screen, biochemical, TR-FRET, bovine 14-3-3 zeta; 14-3-3 protein zeta/delta (Bos taurus), P63103; TR-FRET 14-3-3zeta/Dy647-pBad peptide displacement, 1 h; inhibition, % at 21.7 µM; actives 0.71% (n = 220,000); AID 781, 2007;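 active = inhibition above about 70%, limit read from the data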
KCC2 mod = KCC2 cotransporter modulators, thallium flux, primary screen, cell-based, HEK293 KCC2, FluoZin-2 fluorescence, MLSMR; Solute carrier family 12 member 5 (Homo sapiens), Q9H2X9; KCC2 cells, thallium flux FluoZin-2 fluorescence; B-score of Tl+ flux slope (higher = more flux/activation; lower = inhibition) at 10 µM; actives 2.2% (n = 190,000);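 active = thallium flux slope and its plate-corrected score both differing from the plate sample mean at a set confidence after two filtering rounds, in either direction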;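 also: slope of fluorescence scaled to starting intensity during 10 to 20 s after thallium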
Target sequence (Q9H2X9 whole entry, looked up): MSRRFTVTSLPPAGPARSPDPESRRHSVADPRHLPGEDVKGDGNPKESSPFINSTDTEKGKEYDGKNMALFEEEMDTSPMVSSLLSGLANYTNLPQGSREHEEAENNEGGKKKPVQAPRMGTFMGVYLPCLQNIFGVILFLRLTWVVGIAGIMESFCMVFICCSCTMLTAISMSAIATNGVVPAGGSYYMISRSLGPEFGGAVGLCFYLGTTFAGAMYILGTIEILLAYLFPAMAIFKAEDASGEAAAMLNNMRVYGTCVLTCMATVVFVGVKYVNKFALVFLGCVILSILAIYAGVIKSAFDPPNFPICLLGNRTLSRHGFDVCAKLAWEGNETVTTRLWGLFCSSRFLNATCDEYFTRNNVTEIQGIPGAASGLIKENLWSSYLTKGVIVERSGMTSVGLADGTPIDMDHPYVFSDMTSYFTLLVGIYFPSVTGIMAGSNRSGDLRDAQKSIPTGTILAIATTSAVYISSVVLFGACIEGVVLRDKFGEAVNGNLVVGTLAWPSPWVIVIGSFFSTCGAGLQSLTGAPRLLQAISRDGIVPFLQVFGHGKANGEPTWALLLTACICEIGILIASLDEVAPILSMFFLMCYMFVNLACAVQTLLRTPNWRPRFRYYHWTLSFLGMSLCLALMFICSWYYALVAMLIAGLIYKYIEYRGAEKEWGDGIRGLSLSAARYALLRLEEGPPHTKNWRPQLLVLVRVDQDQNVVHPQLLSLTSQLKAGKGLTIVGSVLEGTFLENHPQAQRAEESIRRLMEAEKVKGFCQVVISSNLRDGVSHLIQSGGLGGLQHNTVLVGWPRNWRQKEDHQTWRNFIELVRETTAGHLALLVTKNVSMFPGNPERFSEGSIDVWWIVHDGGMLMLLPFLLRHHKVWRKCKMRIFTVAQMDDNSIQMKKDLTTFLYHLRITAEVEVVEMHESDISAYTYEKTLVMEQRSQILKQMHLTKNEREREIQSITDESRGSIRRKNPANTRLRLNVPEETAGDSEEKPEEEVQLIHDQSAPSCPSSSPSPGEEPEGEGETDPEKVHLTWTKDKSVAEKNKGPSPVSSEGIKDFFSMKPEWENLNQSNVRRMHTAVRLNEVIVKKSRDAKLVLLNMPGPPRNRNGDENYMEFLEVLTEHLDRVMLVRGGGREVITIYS
NCF1 inh = p47phox/p22phox peptide binding inhibitors, primary screen, biochemical, uHTS, NADPH oxidase regulatory subunit | inhibition, % at 24.7 µM | fluorescence polarization, 2 h | Neutrophil cytosol factor 1 (Homo sapiens), P14598 | actives 0.53% (n = 220,000);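 active = inhibition above about 30%, limit read from the data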
ROMK mod = ROMK potassium channel modulators, primary screen, cell-based, thallium flux, MLSMR library. AID 1918, 2009. B-score at 10 µM. actives 2% (n = 130,000). Tet-inducible ROMK, thallium flux fluorescence; actives lie on both sides;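 active = signal ratio slope over the read window, or its plate-corrected B-score, at least 3 SD from the plate mean, either direction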;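 also: B-score of the F/F0 ratio slope over 7 to 12 s after thallium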
KCC2 sec1 = KCC2 modulators in sodium-free buffer, confirmation, cell-based, HEK293 KCC2, thallium flux, secondary assay. FluoZin2 fluorescence; hits give high values. shares compounds with KCC2 mod. actives 15% (n = 3,700). normalised thallium flux (F/F0 slope) at 10 µM;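 active = thallium flux slope above the same plate's solvent-only control mean plus 3 SD; inconclusive = the two replicate wells disagree; inactive = no significant difference from solvent-only control wells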
KCC2 bumet counter = thallium flux persisting under bumetanide in KCC2 cells, confirmation, counter-screen for KCC2 modulator project, cell-based, HEK293 KCC2, FluoZin2, secondary assay 3 | AID 1714, 2009 | HEK293-KCC2 + bumetanide/ouabain; hits give high values | normalized thallium flux at 10 µM | shares compounds with KCC2 mod | actives 49% (n = 3,700);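 active = thallium entry rate above the same plate's blocked-transporter control wells by more than 3 SD; inconclusive = the two repeat wells disagree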;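 also: raw slope of fluorescence over initial fluorescence between 10 and 20 s after thallium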
KCC2 secondary2 = KCC2 modulators without ouabain present, confirmation, cell-based, HEK293 KCC2, thallium flux, FluoZin2, secondary assay 2; thallium flux FluoZin2 fluorescence; actives lie on both sides; F/F0 rise rate, 10–20 s post-thallium; actives 23% (n = 3,700); shares compounds with KCC2 mod; normalized thallium flux at 10 µM;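 active = thallium flux slope more than 3 SD above or below the plate's solvent-only control mean, mostly below; inconclusive = the two repeat wells disagreed; inactive = no significant shift from solvent-only controls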
HEK293 Tl flux = thallium flux modulation in parental HEK cells, confirmation, counter-screen for KCC2 modulator project, cell-based, counterscreen 1 | shares compounds with KCC2 mod | HEK293 parental cells, thallium flux FluoZin2, ouabain; baseline-ratio fluorescence slope, 10–20 s after thallium | actives 46% (n = 3,700) | thallium flux rate (normalised fluorescence) at 10 µM;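 active = thallium flux rate significantly above the same plate's solvent-only control wells, beyond their mean plus 3 SD; inconclusive = the two replicate wells gave conflicting results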
KCC2 retest ouab = KCC2 inhibitors and activators, ouabain retest, confirmation, HEK-KCC2 cells; raw Tl+ flux slope (below DMSO = inhibition, above = activation) at 10 µM; actives 48% (n = 3,700); shares compounds with KCC2 mod; AID 1717, 2009; HEK293-KCC2, thallium flux FluoZin2 fluorescence; bidirectional: low = inhibitor, high = activator;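 active = thallium flux slope beyond 3 SD from same-plate DMSO control mean in most replicates, usually higher, sometimes lower; inconclusive = repeat tests gave conflicting results; inactive = no significant difference from controls in most replicates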;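 also: slope of initial-normalized fluorescence between seconds 10 and 20 after thallium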
HEK293 Tl flux2 = native HEK Tl+ uptake effects, second counter-screen – HEK cells, counterscreen 2, counter-screen for KCC2 modulator project, confirmation | AID 1718, 2009 | HEK293 parental, thallium flux FluoZin-2 fluorescence slope | shares compounds with KCC2 mod | actives 33% (n = 3,700) | thallium flux slope at 10 µM;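 active = thallium flux slope above the same plate's solvent-control mean plus 3 SD in both duplicate wells; inconclusive = duplicate wells that disagreed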;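 also: run without ouabain in cells lacking the KCC2 cotransporter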
Numbers stand for hits. Compounds with a hit are over-represented: about 5.8% of the library has one in this group of screens.

Screening Cc1ccc(-c2csc(NC(=S)NC(=O)c3ccco3)n2)cc1 returned WT yeast gro inh inactive, RBBP9 inh inactive, 14-3-3 Bad PPI inactive, KCC2 mod 32, NCF1 inh inactive, ROMK mod inactive, KCC2 sec1 0.016, KCC2 bumet counter 0.047, KCC2 secondary2 inactive, HEK293 Tl flux 0.028, KCC2 retest ouab 0.039 and HEK293 Tl flux2 0.013.
`CCN(CC)CCN1C(=O)C(=O)/C(=C(/O)c2ccc(OC)cc2)C1c1ccco1` (stereo unspecified) gave WT yeast gro inh inactive, RBBP9 inh inactive, 14-3-3 Bad PPI inactive, KCC2 mod 8.7, NCF1 inh inactive, ROMK mod inactive, KCC2 sec1 inactive, KCC2 bumet counter 0.0057, KCC2 secondary2 inactive, HEK293 Tl flux inconclusive, KCC2 retest ouab inactive and HEK293 Tl flux2 inconclusive.
For O=c1c2ccccc2nc(-c2ccc([N+](=O)[O-])cc2)n1O the results were WT yeast gro inh inactive, RBBP9 inh inactive, 14-3-3 Bad PPI inactive, KCC2 mod 9, NCF1 inh inactive, ROMK mod inactive, KCC2 sec1 inconclusive, KCC2 bumet counter 0.02, KCC2 secondary2 inactive, HEK293 Tl flux 0.016, KCC2 retest ouab 0.028 and HEK293 Tl flux2 inconclusive.
For C/C(=N\NC(=S)NCc1ccccc1)c1cccs1 the results were WT yeast gro inh inactive, RBBP9 inh inactive, 14-3-3 Bad PPI inactive, KCC2 mod 16, NCF1 inh inactive, ROMK mod inactive, KCC2 sec1 inactive, KCC2 bumet counter 0.041, KCC2 secondary2 0.049, HEK293 Tl flux 0.04, KCC2 retest ouab 0.042 and HEK293 Tl flux2 0.04.
`CN1CCC(OC(c2ccccc2)c2ccccc2)CC1` gave WT yeast gro inh inactive, RBBP9 inh inactive, 14-3-3 Bad PPI inactive, KCC2 mod 4.7, NCF1 inh inactive, KCC2 sec1 inactive, KCC2 bumet counter inactive, KCC2 secondary2 inactive, HEK293 Tl flux inconclusive, KCC2 retest ouab inactive and HEK293 Tl flux2 inactive.
O=C(Nc1ccccc1)c1cc(-c2ccccc2Cl)no1 was read as WT yeast gro inh inactive, RBBP9 inh inactive, 14-3-3 Bad PPI inactive, KCC2 mod inactive and NCF1 inh inactive.
`Cc1ccc(C)c(NC(=O)CN(C)C(=O)c2cc3ccccc3o2)c1` gave WT yeast gro inh inactive, RBBP9 inh inactive, 14-3-3 Bad PPI inactive, KCC2 mod inactive, NCF1 inh inactive and ROMK mod inactive.
CCOc1ccc(-n2c(C)nc3cc(C(=O)NCc4ccc5c(c4)OCO5)ccc32)cc1 was read as WT yeast gro inh inactive, RBBP9 inh inactive, 14-3-3 Bad PPI inactive, KCC2 mod inactive, NCF1 inh inactive and ROMK mod inactive.
`C/C(=N/NC(N)=S)c1ccc(Br)s1` gave WT yeast gro inh inactive, RBBP9 inh inactive, 14-3-3 Bad PPI inactive, KCC2 mod 19, NCF1 inh inactive, ROMK mod inactive, KCC2 sec1 inactive, KCC2 bumet counter 0.032, KCC2 secondary2 inactive, HEK293 Tl flux 0.014, KCC2 retest ouab inactive and HEK293 Tl flux2 inconclusive.
`c1ccc2c(c1)Nc1cc3ccccc3cc1S2` gave RBBP9 inh inactive, 14-3-3 Bad PPI inactive, KCC2 mod inactive and NCF1 inh inactive.
For CNC(=S)N(Cc1cc2cc(OC)c(OC)cc2[nH]c1=O)C1CCCC1 the results were WT yeast gro inh inactive, RBBP9 inh inactive, 14-3-3 Bad PPI inactive, KCC2 mod -4.24, NCF1 inh inactive, ROMK mod inactive, KCC2 sec1 inactive, KCC2 bumet counter inactive, KCC2 secondary2 inactive, HEK293 Tl flux inconclusive, KCC2 retest ouab inactive and HEK293 Tl flux2 inactive.
`CS/C(=N\S(=O)(=O)c1ccc(N)cc1)NS(=O)(=O)c1cccs1` gave WT yeast gro inh inactive, RBBP9 inh inactive, 14-3-3 Bad PPI inactive, NCF1 inh inactive and ROMK mod inactive.
Screening C=C(C)Cn1c(N2CCC(Cc3ccccc3)CC2)nc2c1c(=O)[nH]c(=O)n2C returned WT yeast gro inh inactive, RBBP9 inh inactive, 14-3-3 Bad PPI inactive, KCC2 mod -3.58, NCF1 inh inactive, KCC2 sec1 inactive, KCC2 bumet counter 0.00585, KCC2 secondary2 0.0237, HEK293 Tl flux inactive, KCC2 retest ouab 0.0164 and HEK293 Tl flux2 inactive.
For CC(C)OCCCn1c(=S)[nH]c2ncccc2c1=O the results were WT yeast gro inh inactive, RBBP9 inh inactive, 14-3-3 Bad PPI inactive, KCC2 mod 13.2, NCF1 inh inactive, KCC2 sec1 0.0166, KCC2 bumet counter 0.0339, KCC2 secondary2 inactive, HEK293 Tl flux 0.0163, KCC2 retest ouab 0.0302 and HEK293 Tl flux2 0.0123.
For Cc1ccc(C2(CCNC(C)c3cccs3)CCOC(C(C)C)C2)cc1 (stereo unspecified) the results were WT yeast gro inh inactive, RBBP9 inh inactive, 14-3-3 Bad PPI inactive, KCC2 mod inactive, NCF1 inh inactive and ROMK mod inactive.

Source: PubChem BioAssay
